Results reported in ChEMBL document CHEMBL5058577, “EUbOPEN Chemogenomics Library 2 (Multiplex)” (2022).

System: Fibroblast
Experiment: Multiplex assay against human fibroblast
Type: toxicity, cell-based
Procedure, shortened: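 Tubulin, mitochondrial-mass and membrane-permeability phenotypes are per cents of healthy-nucleus cells. Cells were gated by CellPathfinder machine learning into Hoechst high-intensity objects or normal cells, normal cells into healthy, pyknosed or fragmented nuclei, and pyknosed cells into mitotic or apoptotic. Before that, live cells stained at seeding with Hoechst33342, BioTracker Green Microtubule Cytoskeleton Dye, MitoTracker Red and Annexin V Alexa Fluor 680 were imaged on a CQ1 microscope at 37°C and 5% CO2 after compound addition.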

[1] = 12 h, 1 µM, compound concentration 1 uM, replicate 1
[2] = 12 h, 1 µM, compound concentration 1 uM, replicate 2
[3] = 12 h, 10 µM, compound concentration 10 uM, replicate 1
[4] = 12 h, 10 µM, compound concentration 10 uM, replicate 2
[5] = 24 h, 1 µM, compound concentration 1 uM, replicate 1
[6] = 24 h, 1 µM, compound concentration 1 uM, replicate 2
[7] = 24 h, 10 µM, compound concentration 10 uM, replicate 1
[8] = 24 h, 10 µM, compound concentration 10 uM, replicate 2
[9] = 48 h, 1 µM, compound concentration 1 uM, replicate 1
[10] = 48 h, 1 µM, compound concentration 1 uM, replicate 2
[11] = 48 h, 10 µM, compound concentration 10 uM, replicate 1
[12] = 48 h, 10 µM, compound concentration 10 uM, replicate 2

SMILES: O=S(=O)(c1ccccc1)c1cnc2c(N3CCNCC3)cccc2c1 [INTEPIRDINE]
- Population Apoptotic (%) [1]: 50%
- Population Fragmented Nuclei (%) [1]: 23%
- Population Healthy Nuclei (%) [1]: 67%
- Population Hoechst High Intensity Objects (%) [1]: 3%
- Population Membrane Permeable-Phenotype (%) [1]: 0%
- Population Mitochondria Different-Phenotype (%) [1]: 2%
- Population Mitotic Cells (%) [1]: 50%
- Population Normal (%) [1]: 96%
- Population Pyknosed Nuclei (%) [1]: 9%
- Population Tubulin-Different-Phenotype (%) [1]: 26%
- Total Cell Count [1]: 212
- Population Apoptotic (%) [2]: 34%
- Population Fragmented Nuclei (%) [2]: 28%
- Population Healthy Nuclei (%) [2]: 47%
- Population Hoechst High Intensity Objects (%) [2]: 4%
- Population Membrane Permeable-Phenotype (%) [2]: 7%
- Population Mitochondria Different-Phenotype (%) [2]: 7%
- Population Mitotic Cells (%) [2]: 65%
- Population Normal (%) [2]: 95%
- Population Pyknosed Nuclei (%) [2]: 24%
- Population Tubulin-Different-Phenotype (%) [2]: 61%
- Total Cell Count [2]: 148
- Population Apoptotic (%) [3]: 75%
- Population Fragmented Nuclei (%) [3]: 22%
- Population Healthy Nuclei (%) [3]: 62%
- Population Hoechst High Intensity Objects (%) [3]: 1%
- Population Membrane Permeable-Phenotype (%) [3]: 1%
- Population Mitochondria Different-Phenotype (%) [3]: 8%
- Population Mitotic Cells (%) [3]: 25%
- Population Normal (%) [3]: 98%
- Population Pyknosed Nuclei (%) [3]: 14%
- Population Tubulin-Different-Phenotype (%) [3]: 44%
- Total Cell Count [3]: 138
- Population Apoptotic (%) [4]: 61%
- Population Fragmented Nuclei (%) [4]: 43%
- Population Healthy Nuclei (%) [4]: 40%
- Population Hoechst High Intensity Objects (%) [4]: 6%
- Population Membrane Permeable-Phenotype (%) [4]: 5%
- Population Mitochondria Different-Phenotype (%) [4]: 13%
- Population Mitotic Cells (%) [4]: 38%
- Population Normal (%) [4]: 93%
- Population Pyknosed Nuclei (%) [4]: 16%
- Population Tubulin-Different-Phenotype (%) [4]: 68%
- Total Cell Count [4]: 136
- Population Apoptotic (%) [5]: 54%
- Population Fragmented Nuclei (%) [5]: 16%
- Population Healthy Nuclei (%) [5]: 72%
- Population Hoechst High Intensity Objects (%) [5]: 5%
- Population Membrane Permeable-Phenotype (%) [5]: 2%
- Population Mitochondria Different-Phenotype (%) [5]: 4%
- Population Mitotic Cells (%) [5]: 45%
- Population Normal (%) [5]: 94%
- Population Pyknosed Nuclei (%) [5]: 10%
- Population Tubulin-Different-Phenotype (%) [5]: 28%
- Total Cell Count [5]: 212
- Population Apoptotic (%) [6]: 41%
- Population Fragmented Nuclei (%) [6]: 32%
- Population Healthy Nuclei (%) [6]: 44%
- Population Hoechst High Intensity Objects (%) [6]: 0%
- Population Membrane Permeable-Phenotype (%) [6]: 1%
- Population Mitotic Cells (%) [6]: 58%
- Population Normal (%) [6]: 99%
- Population Pyknosed Nuclei (%) [6]: 24%
- Population Tubulin-Different-Phenotype (%) [6]: 59%
- Total Cell Count [6]: 151
- Population Apoptotic (%) [7]: 40%
- Population Fragmented Nuclei (%) [7]: 28%
- Population Healthy Nuclei (%) [7]: 65%
- Population Hoechst High Intensity Objects (%) [7]: 1%
- Population Membrane Permeable-Phenotype (%) [7]: 0%
- Population Mitochondria Different-Phenotype (%) [7]: 7%
- Population Mitotic Cells (%) [7]: 60%
- Population Normal (%) [7]: 98%
- Population Pyknosed Nuclei (%) [7]: 6%
- Population Tubulin-Different-Phenotype (%) [7]: 50%
- Total Cell Count [7]: 152
- Population Apoptotic (%) [8]: 91%
- Population Fragmented Nuclei (%) [8]: 39%
- Population Healthy Nuclei (%) [8]: 50%
- Population Hoechst High Intensity Objects (%) [8]: 4%
- Population Membrane Permeable-Phenotype (%) [8]: 3%
- Population Mitochondria Different-Phenotype (%) [8]: 15%
- Population Mitotic Cells (%) [8]: 8%
- Population Normal (%) [8]: 95%
- Population Pyknosed Nuclei (%) [8]: 10%
- Population Tubulin-Different-Phenotype (%) [8]: 67%
- Total Cell Count [8]: 123
- Population Apoptotic (%) [9]: 66%
- Population Fragmented Nuclei (%) [9]: 22%
- Population Healthy Nuclei (%) [9]: 69%
- Population Hoechst High Intensity Objects (%) [9]: 5%
- Population Membrane Permeable-Phenotype (%) [9]: 0%
- Population Mitochondria Different-Phenotype (%) [9]: 2%
- Population Mitotic Cells (%) [9]: 33%
- Population Normal (%) [9]: 94%
- Population Pyknosed Nuclei (%) [9]: 7%
- Population Tubulin-Different-Phenotype (%) [9]: 34%
- Total Cell Count [9]: 213
- Population Apoptotic (%) [10]: 52%
- Population Fragmented Nuclei (%) [10]: 39%
- Population Healthy Nuclei (%) [10]: 45%
- Population Hoechst High Intensity Objects (%) [10]: 3%
- Population Membrane Permeable-Phenotype (%) [10]: 1%
- Population Mitotic Cells (%) [10]: 48%
- Population Normal (%) [10]: 96%
- Population Pyknosed Nuclei (%) [10]: 15%
- Population Tubulin-Different-Phenotype (%) [10]: 54%
- Total Cell Count [10]: 170
- Population Apoptotic (%) [11]: 63%
- Population Fragmented Nuclei (%) [11]: 23%
- Population Healthy Nuclei (%) [11]: 67%
- Population Hoechst High Intensity Objects (%) [11]: 3%
- Population Membrane Permeable-Phenotype (%) [11]: 1%
- Population Mitochondria Different-Phenotype (%) [11]: 15%
- Population Mitotic Cells (%) [11]: 36%
- Population Normal (%) [11]: 96%
- Population Pyknosed Nuclei (%) [11]: 8%
- Population Tubulin-Different-Phenotype (%) [11]: 47%
- Total Cell Count [11]: 139
- Population Apoptotic (%) [12]: 40%
- Population Fragmented Nuclei (%) [12]: 48%
- Population Healthy Nuclei (%) [12]: 38%
- Population Hoechst High Intensity Objects (%) [12]: 6%
- Population Membrane Permeable-Phenotype (%) [12]: 6%
- Population Mitochondria Different-Phenotype (%) [12]: 6%
- Population Mitotic Cells (%) [12]: 60%
- Population Normal (%) [12]: 93%
- Population Pyknosed Nuclei (%) [12]: 12%
- Population Tubulin-Different-Phenotype (%) [12]: 57%
- Total Cell Count [12]: 125
